Hits are enriched below; roughly 1.5% of the tested compounds scored in any of these assays.
APJ ag = agonists of human APJ apelin receptor. P35414. CHO-K1 APJ PathHunter beta-arrestin, luminescence; 0% DMSO wells, 100% apelin. activation, % at 20 µM. actives 0.11% (n = 330,000). AID 2520;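 active = activation more than six SD over the plate average, tested at 20 µM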;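 also: 0% = DMSO alone and 100% = apelin-13 at 10 nM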
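Assay system: engineered CHO-K1 APJ arrestin reporter cells; Amount: 1000 CHO-K1 reporter cells seeded per well; Dosing: one dose, 20 µM compound, 1% DMSO; Times: compound stimulation 90 min at 25 °C, detection 60 min; Measured by: luminescent beta-gal fragment complementation, chemiluminescent substrate; Read-out: APJ–arrestin association signal; Controls: DMSO vs Apelin-13 10 nM.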
EBI2 antag = blocks human EBI2 receptor beta-arrestin signaling. P32249. EBI2 beta-arrestin recruitment, luminescence, 7a,25-OHC stimulated. inhibition, % at 5 µM. actives 0.81% (n = 360,000). AID 651636; in the data active = inhibition above about 38%;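 also: enzyme fragment complementation signal reports receptor beta-arrestin coupling in cells; 0% = agonist plus DMSO wells and 100% = wells without agonist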
Target sequence (P32249 whole entry, looked up, the tested form may be a part): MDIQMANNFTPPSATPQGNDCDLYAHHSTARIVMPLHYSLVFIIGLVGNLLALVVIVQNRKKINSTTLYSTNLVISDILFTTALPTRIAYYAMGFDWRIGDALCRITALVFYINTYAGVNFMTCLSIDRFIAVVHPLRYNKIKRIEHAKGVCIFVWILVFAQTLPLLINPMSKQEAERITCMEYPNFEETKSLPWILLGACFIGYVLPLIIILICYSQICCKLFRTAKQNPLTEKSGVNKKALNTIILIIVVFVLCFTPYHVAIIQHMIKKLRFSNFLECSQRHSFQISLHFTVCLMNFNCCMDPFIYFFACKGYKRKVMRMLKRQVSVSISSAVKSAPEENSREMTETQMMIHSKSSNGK
iPSC survival up = enhancers of human iPSC single-cell survival. hiPSC single-cell survival, ATPlite luminescence; 100% = ROCK inhibitor wells, 0% = DMSO. survival enhancement, % at 20 µM. actives 0.044% (n = 360,000); in the data active = survival enhancement above about 18%;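 also: cells exposed to compounds for 16 hours before the ATP read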
CXCR6 inh = blocks human CXCR6 beta-arrestin recruitment | CHO-K1 PathHunter CXCR6 beta-arrestin, luminescence | actives 0.36% (n = 360,000) | inhibition, % at 20 µM; in the data active = inhibition above about 34%, passing the limit was not always enough;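 also: antagonist mode with CXCL16 agonist at 10 nM final; 0% = 10 nM CXCL16 with DMSO and 100% = unstimulated wells without agonist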
Target sequence (O00574 whole entry, looked up): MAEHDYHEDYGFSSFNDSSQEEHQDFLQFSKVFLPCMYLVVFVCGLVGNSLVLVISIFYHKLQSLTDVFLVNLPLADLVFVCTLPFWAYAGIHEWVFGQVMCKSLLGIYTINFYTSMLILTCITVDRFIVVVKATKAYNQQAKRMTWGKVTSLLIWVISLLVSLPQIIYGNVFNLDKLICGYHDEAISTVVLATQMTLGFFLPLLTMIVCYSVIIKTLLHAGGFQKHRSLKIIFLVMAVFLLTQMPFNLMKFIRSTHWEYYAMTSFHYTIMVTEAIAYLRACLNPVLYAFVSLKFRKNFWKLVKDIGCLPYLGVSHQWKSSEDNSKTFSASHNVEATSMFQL
APJ antagonist = blocks the human apelin receptor APJ; CHO-K1 APJ beta-arrestin complementation, luminescence; actives 0.32% (n = 330,000); P35414; inhibition, % at 20 µM; AID 2521;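 active = inhibition above about 40% at 20 µM, limit read from the data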;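 also: cells challenged with 10 nM apelin-13 agonist together with compound; plate controls were apelin-13 plus DMSO wells for no effect and DMSO wells lacking apelin-13 for full effect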
CCR6 antagonist = blocks CCL20-driven beta-arrestin recruitment at human CCR6; actives 0.49% (n = 340,000); inhibition, % at 20 µM; CHO-K1 CCR6 PathHunter beta-arrestin, luminescence, CCL20-stimulated; P51684;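 active = compounds whose inhibition of the agonist-driven luminescence signal at 20 µM reaches about 50%, limit read from the data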;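 also: cells stimulated with CCL20 at 14 nM final; plate controls were DMSO with CCL20 for no effect and DMSO without agonist for full effect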
Numbers without * were called inactive; / = no result shown.

SMILES	APJ ag	EBI2 antag	iPSC survival up	CXCR6 inh	APJ antagonist	CCR6 antagonist
O=C1/C(=C/c2ccc([N+](=O)[O-])cc2)C=C(c2ccccc2)N1c1ccc(O)cc1	0.4	61.4*	-3.3	37.5*	6.1	54.4*
Cc1ccc(-c2csc3nc4c5ccccc5c(NCCCN(C)C)nn4c(=O)c23)cc1	11.2*	-6.9	-0.7	0.8	13.6	21.1
COc1ccc(Cl)cc1NC(=O)CN(C)C(C)C(=O)NC(=O)NC1CCCCC1 (stereo not drawn)	-5.0	7.1	-0.3	-11.0	9.9	18.8
COc1cc(/C=N/N=C2/C(=O)Nc3ccccc32)ccc1O	-3.5	-26.7	-1.7	13.7	29.0	55.9*
COc1cccc(NC(=O)CN(C)C(=O)c2ccc(Cl)c(S(=O)(=O)N3CCCCCC3)c2)c1	-3.1	10.7	0.1	-2.8	3.1	15.8
CCC1=NN(C(=O)Cc2ccc(OC)cc2)C(O)(C(F)(F)F)C1 (stereo not drawn)	4.3	-7.0	1.0	2.0	5.3	-3.5
CC(=O)Oc1cccc2c1C(=O)C1CC=CC(OC(C)=O)C1C2=O (stereo not drawn)	/	-13.3	3.8	-0.8	/	10.0
Cc1ccccc1Cn1c(C)nc2ccc([N+](=O)[O-])cc2c1=O	0.2	7.5	-0.7	-12.0	-5.6	8.4
CC1=NN(C(=O)c2ccc(Cl)cc2)C(O)(c2ccccc2)C1 (stereo not drawn)	-5.3	1.1	-0.6	17.5	15.2	55.0*
CS(=O)(=O)N1CCCCC1CCN1CCCCC1 (stereo not drawn)	/	2.8	-1.4	1.5	/	2.5
CC1CC(C)CN(S(=O)(=O)N2CCCC(C(=O)NCc3ccccc3Cl)C2)C1 (stereo not drawn)	4.1	4.5	-0.1	7.0	4.1	56.0*
COc1ccc(C2CC(c3ccccc3)=NN2C(=O)COC(=O)c2ccc(S(C)(=O)=O)cc2)cc1 (stereo not drawn)	10.5	-10.0	0.7	-0.4	-3.8	4.8
FC(F)(F)c1cccc(NC(=S)Nc2ccc(Cl)cc2Cl)c1	0.2	-4.4	1.8	-9.7	-6.7	4.8
CCN(C(=S)Nc1ccc(OC(F)F)cc1)C1CCCCC1	-4.1	46.6*	-0.3	-7.9	0.4	8.2
N#CC(C#N)=NNc1ccc([N+](=O)[O-])cc1	-9.0	12.9	-0.8	42.8*	26.4	56.9*
COc1ccccc1N(C(C)=O)C1=C(Cl)C(=O)c2ccccc2C1=O	/	2.8	-2.9	96.5*	/	/
COc1ccccc1-c1cc(C(=O)Nc2cc(C)n(Cc3ccc(Cl)cc3)n2)no1	-1.7	51.7*	-2.0	-6.0	-8.4	13.1
Cc1cc(NS(=O)(=O)c2ccc(NC(=S)NC(=O)c3ccc(Cl)cc3Cl)cc2)no1	-0.1	9.7	-3.1	9.3	30.4	51.7*
COc1cc(/C=C2\CC/C(=C\c3cc(OC)c(O)c(OC)c3)C2=O)cc(OC)c1O	-2.6	22.9	-2.3	42.2*	-6.1	54.9*
c1cc2c(c(CC3CO3)c1CC1CO1)OCCOCCOCCOCCO2 (stereo not drawn)	/	-2.3	-0.8	6.7	/	/
C=CCN(CC=C)S(=O)(=O)c1ccc(NC(=S)NC(=O)/C=C/c2cccc3ccccc23)cc1	-3.0	18.7	-2.3	3.5	27.5	51.8*
COc1cccc(-c2csc(N3CCN(C(=O)Nc4ccc(F)cc4)CC3)n2)c1	0.1	7.3	-2.7	-13.4	0.8	17.4
COC(=O)[C@@H]1[C@@H](C#N)C2(c3ccccc3-c3ccccc32)N(c2ccc(Cl)cc2)N1C#N	1.4	16.5	-3.1	51.5*	6.6	47.3
Cn1cnnc1SCC(=O)Nc1ccc(N2CCCCC2)cc1	-3.7	-15.6	-2.1	-5.7	26.6	-1.4
CC1CCN(C(=O)c2ccc3c(c2NCCO)C(=O)c2ccccc2C3=O)CC1	-0.5	46.0*	0.2	20.1	-1.2	25.1
SMILES	APJ ag	EBI2 antag	iPSC survival up	CXCR6 inh	APJ antagonist	CCR6 antagonist
CCn1nc([N+](=O)[O-])c(C(C#N)c2nc3cc(C(F)(F)F)ccc3s2)c(Cl)c1=O (stereo not drawn)	-11.0	5.8	1.7	38.2	55.6*	52.3*
COc1ccc(Nc2cc(C)nc3ccccc23)cc1	-1.6	-5.7	3.3	-0.9	-0.4	-1.3
COc1cccc(NC(=O)CCc2c(C)nc3nc(CNC(=O)c4cccc(F)c4)nn3c2C)c1	-3.5	-11.8	-0.4	4.8	3.7	7.3
CCN(C(=O)COC(=O)C(c1ccccc1)c1ccccc1)c1c(N)n(Cc2ccccc2)c(=O)[nH]c1=O	/	0.8	-3.3	3.3	/	8.6
CCN(CC)C(=O)C1=C(C)N(CCCOC)C(=O)C(CC(=O)NC(c2ccccc2)c2ccccc2)C1 (stereo not drawn)	/	-5.8	3.4	-2.9	/	/
CCN(CC)CCn1c(NC(=O)c2ccccc2O)nc2ccccc21	-1.0	-5.0	-0.4	57.4*	26.8	/
CCN1CCN(C(=O)/C=C/c2ccc(C)o2)CC1	-4.4	-3.1	-0.6	2.6	11.0	1.0
O=C(C[C@H]1C=C[C@@H](NC(=O)Cc2cccnc2)[C@@H](CO)O1)NCc1ccc2c(c1)OCO2	/	-10.1	/	/	/	/
O=C1N(c2ccccc2)CCN1c1ccccc1	-1.2	0.6	-0.5	-1.8	-12.2	10.2
COc1ccc(C(=O)/C=C/C(=O)N(CC(=O)NCCC(C)C)Cc2cccs2)c(O)c1	/	11.0	-2.5	21.4	/	84.6*
CCCNC(=O)C1(C)CCCN(C(=O)c2ccccc2OC)C1 (stereo not drawn)	/	-3.6	2.6	6.0	/	/
O=c1cc(-c2ccccc2)nc2nc(SCc3ccccc3)[nH]n12	8.3	-3.3	31.4*	-0.9	2.7	1.5
CC(=O)OC1CC2(C)C(CCC2(O)C(C)=O)C2CCC3C(Cl)C(=O)CCC3(C)C12 (stereo not drawn)	/	17.3	1.0	-2.1	/	3.9
CCn1c(=O)c2ccccc2n(Cc2cccc(C)c2)c1=O	-1.3	6.1	0.0	-1.8	15.1	15.1
Nc1ccc2c(c1)C(=O)C(=O)c1ccccc1-2	13.3	-18.6	-6.2	26.9	-33.9	71.1*
O=C(NNC(=O)C1C2C=CC(C2)C1C(=O)O)c1ccccc1O (stereo not drawn)	-1.0	-4.9	-0.4	3.5	10.2	5.1
O=C1NCCN1c1ccccc1	/	-4.3	28.6*	1.9	/	-3.4
O=C1/C(=C\c2ccc(Cl)c(Cl)c2)CN(C(=O)CCN2CCOCC2)C/C1=C/c1ccc(Cl)c(Cl)c1	/	89.6*	1.6	31.7	/	55.5*
COc1ccc(C(=O)C2CCCN(C(=O)c3cccc(Cl)c3F)C2)cc1OC (stereo not drawn)	1.3	-2.0	-0.2	-15.2	16.7	13.8
CC1CCc2c(sc(NC(=O)c3ccc(-c4ccccc4[N+](=O)[O-])o3)c2C#N)C1 (stereo not drawn)	-7.0	28.2	1.7	33.3	24.0	58.2*
